V1aR counter: V1a receptor agonism, counter-screen for OXTR agonists; P37288; CHO-V1R cells, Fluo-8 calcium fluorescence, agonist mode; 0% DMSO, 100% 3 nM vasopressin; activation, % at 3 µM; 0.25% of 320,000 active; AID 2797;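 active = activation above the mean activation of all tested compounds plus 3 SD, per screening run, cut at about 20% in these data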;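 also: signal is peak over basal fluorescence ratio across a 100 second FLIPR read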
Target sequence (P37288 whole entry, looked up): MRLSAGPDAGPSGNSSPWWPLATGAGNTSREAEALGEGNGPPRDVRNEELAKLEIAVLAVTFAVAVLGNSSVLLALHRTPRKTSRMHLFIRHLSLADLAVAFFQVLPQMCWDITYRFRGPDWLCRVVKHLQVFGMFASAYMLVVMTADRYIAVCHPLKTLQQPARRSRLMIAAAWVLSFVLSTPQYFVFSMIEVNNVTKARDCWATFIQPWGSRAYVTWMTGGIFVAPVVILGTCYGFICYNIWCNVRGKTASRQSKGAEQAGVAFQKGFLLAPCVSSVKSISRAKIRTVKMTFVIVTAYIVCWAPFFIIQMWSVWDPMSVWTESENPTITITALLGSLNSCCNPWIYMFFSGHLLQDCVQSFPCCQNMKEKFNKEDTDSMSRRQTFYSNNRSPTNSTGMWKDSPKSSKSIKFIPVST
TRPN1 ag: zebrafish TRPN1 (NompC) channel agonism; HEK293 zebrafish TRPN1-YFP, Fluo-8 calcium fluorescence; 100% = response to 87 µM carbachol; activation, % at 3 µM; 0.18% of 220,000 active;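 active = activation above its plate's cutoff, the mean activation of test wells on that plate plus 3 SD, cut at about 19% in these data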;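 also: 0% = DMSO alone and 100% = 87 µM carbachol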
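Material: zebrafish TRPN1-YFP in HEK293 cells; Doses: single test compound dose, 3 µM nominal, 0.3% DMSO; Timing: dye loading 1 h at 37 °C, then 30 min room temperature; Technique: intracellular calcium fluorescence with Fluo-8; Benchmarks: high carbachol 87 µM, low DMSO alone.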
OXTR potentiate: potentiators of human oxytocin receptor; CHO-OTR cells, Fluo-8 calcium fluorescence, potentiator mode; 0% = oxytocin EC15, 100% = EC100; activation, % at 3 µM; AID 2445; 0.061% of 320,000 active;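 active = activation above that plate's cutoff, the mean activation of tested compounds plus 3 SD, cut at about 6.6% in these data, passing the limit was not always enough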;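 also: 100% uses oxytocin at 75 nM as the full agonist control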
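Dosing: Single dose, 3.0 µM nominal final compound concentration | Material: Human OTR in CHO cells | Technique: Kinetic Fluo-8 calcium fluorescence | Benchmarks: EC15 oxytocin alone as 0%, 75 nM oxytocin as 100% | Probe or stimulus: Oxytocin at about EC15, sub-maximal agonist stimulus | Incubation: Compound 6 min at room temperature before oxytocin, 100 s read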
TRPML3 ag: agonists of human TRPML3 channel; Q8TDD5; HEK293 TRPML3-YFP, Fluo-8 calcium fluorescence; 100% = the carbachol control signal; activation, % at 3 µM; 0.29% of 220,000 active; AID 1448;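 active = activation above its plate's cutoff, the mean activation of the plate's test wells plus 3 SD, cut at about 12% in these data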;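 also: 0% = DMSO only wells and 100% = carbachol wells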
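Test system – HEK293 line with stable expression of human TRPML3-YFP channel · Control set – carbachol 87 µM final as high control (100%), DMSO as low control (0%) · Signal – Fluo-8 calcium dye fluorescence, ex 470-495, em 515-575 nm · Incubation – 1-h 37 °C dye load, 5-s basal, 120-s post-compound reads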
OXTR ag: human OXTR agonism. P30559. CHO-OTR cells, Fluo-8 calcium fluorescence; normalized: DMSO 0%, oxytocin 100%. activation, % at 3 µM. 0.32% of 320,000 active. AID 2435;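 active = activation above the mean of all tested compounds plus 3 SD, cutoff set per screening run, cut at about 20% in these data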;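 also: peak over basal fluorescence ratio from a 100 s FLIPR kinetic read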
V1aR agonist cf: human V1a receptor agonism, confirmation; shares compounds with V1aR counter; CHO-V1R cells, Fluo-8 calcium fluorescence, agonist; activation, % at 3 µM; 20% of 180 active; AID 434964;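 active = average activation exceeds primary screen hit cutoff, cut at about 21% in these data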;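 also: peak over basal fluorescence ratio during a 100 s FLIPR read; 0% = DMSO only wells and 100% = 3 nM vasopressin wells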
OXTR counter: counter-screen for V1a receptor agonists: oxytocin receptor agonists. CHO-OTR cells, Fluo-8 calcium fluorescence, agonist. 10% of 180 active. shares compounds with V1aR counter. activation, % at 3 µM;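 active = mean activation over three repeats above the cutoff from the earlier oxytocin receptor agonist screen, cut at about 20% in these data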;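 also: peak over minimum fluorescence ratio within a 100 second FLIPR read; 0% = DMSO only wells and 100% = oxytocin high control wells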
Numbers without * were called inactive; / = no result shown. Sampled rows, rich in hits. Any-hit rate of the full collection: about 0.55%.

SMILES | V1aR counter | TRPN1 ag | OXTR potentiate | TRPML3 ag | OXTR ag | V1aR agonist cf | OXTR counter
COc1cc(C(=O)NNC(=S)NC(=O)c2ccccc2C)cc(OC)c1OC | 29.4* | 3.0 | -5.1 | 5.1 | 9.3 | 11.2 | 8.1
CN(c1ccccc1)S(=O)(=O)c1cccc2ccccc12 | 0.3 | / | -12.7 | / | -1.7 | / | /
O=C(NC(=O)c1ccccc1O)c1ccc(C(F)(F)F)cc1 | 17.5 | 5.9 | -21.2 | 1.8 | 14.5 | / | /
COc1ccccc1CN1C[C@@H]2C[C@@H](c3[nH]c4c(C)cccc4c3C)N3CCC[C@@]23C1=O | 35.0* | -2.2 | -15.4 | -0.4 | 14.5 | 4.7 | 1.9
Cc1ccc2sc(N(CCCN(C)C)C(=O)CCS(=O)(=O)c3ccccc3)nc2c1C | 24.3* | / | -11.5 | / | 15.0 | 2.1 | 7.0
C=C(C)c1cccc(C(C)(C)NC(=O)NCc2ccc(OC)cc2)c1 | 1.0 | -0.9 | -6.1 | 0.3 | -2.4 | / | /
CC(C)C1CCC(C(=O)N[C@H](Cc2ccccc2)C(=O)O)CC1 (some centres undefined) | 0.5 | 0.3 | -4.3 | 0.9 | 0.2 | / | /
CC(=O)c1ccc(S(=O)(=O)Nc2ccc(C(=O)NCC(c3cccs3)N3CCOCC3)cc2)cc1 (centres undefined) | 1.8 | / | -7.6 | / | 1.0 | / | /
CC(C)c1ccc(NC(=O)C2CCC(CNC(=O)[C@@H]3Cc4ccccc4CN3)CC2)cc1 (some centres undefined) | 23.6* | / | -7.6 | / | 15.5 | 4.5 | 10.0

Compound activity (PubChem BioAssay)
